KCNK3 block – human KCNK3 channel inhibitors, primary screen, CHO cells, FluxOR thallium flux, B-score. FluxOR fluorescence; stronger effect = lower value. B-score at 10 µM. 340,000 compounds, 0.84% hits;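 active = B-score under library mean minus 4 SD, starting fluorescence ratio at most library mean plus 5 SD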;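 also: more negative B-score means stronger inhibition of thallium flux through KCNK3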
Kir21 inh – inhibitors of mouse Kir2.1 inward-rectifier potassium channel | 310,000 compounds, 0.85% hits | AID 1672, 2009 | HEK293-Kir2.1, FluxOR thallium flux fluorescence; stronger effect = lower value | B-score at 10 µM;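 active = fluorescence ratio B-score at or below minus 3 SD of library scores, with starting-brightness B-score within 2 SD, cut at about -4.2 in these data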;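 also: channel flux triggered by added potassium and thallium sulfate stimulus; B-score of peak minus minimum fluorescence over baseline after thallium stimulus; more negative B-score means stronger Kir2.1 block with less thallium influx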
Target sequence (P35561 whole entry, looked up): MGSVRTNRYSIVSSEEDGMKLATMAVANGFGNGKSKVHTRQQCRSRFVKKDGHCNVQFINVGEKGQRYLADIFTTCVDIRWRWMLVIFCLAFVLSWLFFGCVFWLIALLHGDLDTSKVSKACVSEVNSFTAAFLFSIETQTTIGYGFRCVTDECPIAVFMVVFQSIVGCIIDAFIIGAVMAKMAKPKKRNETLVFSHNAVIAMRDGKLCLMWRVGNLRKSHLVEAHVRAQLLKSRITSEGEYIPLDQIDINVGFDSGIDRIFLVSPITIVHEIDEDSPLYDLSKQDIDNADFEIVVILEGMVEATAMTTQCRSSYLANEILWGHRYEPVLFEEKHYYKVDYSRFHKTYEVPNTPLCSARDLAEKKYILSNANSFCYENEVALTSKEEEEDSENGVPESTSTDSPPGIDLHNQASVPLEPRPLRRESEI
KCNQ1 inh – inhibitors of human KCNQ1 channel, primary screen, cell-based, thallium flux, high-throughput; AID 2642, 2010; CHO-K1 KCNQ1, FluxOR thallium flux fluorescence; stronger effect = higher value; 310,000 compounds, 1.3% hits; Potassium voltage-gated channel subfamily KQT member 1 (Homo sapiens), P51787; B-score at 10 µM;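 active = compounds whose thallium flux B-score, printed positive for inhibition, exceeds three library SD while starting fluorescence stays within three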;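 also: channel opened by potassium depolarization with thallium stimulus after 20 min compound exposure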
hERG rescue – hERG rescue from dofetilide block, primary screen, cell-based, CHO-hERG, FluxOR thallium flux, dofetilide IC70; Voltage-gated inwardly rectifying potassium channel KCNH2 (Homo sapiens), Q12809; dofetilide IC70 present; activation (rescue from dofetilide block), less the hit threshold, % at 10 µM; 310,000 compounds, 0.51% hits; AID 1511, 2009;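 active = activation above the mean of controls blocked by dofetilide plus 5 SD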;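 also: thallium influx through hERG after potassium depolarization seen as dye fluorescence rise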
KCNQ1 act – potentiators or activators of KCNQ1 channel, primary screen, cell-based, thallium flux, high-throughput; Potassium voltage-gated channel subfamily KQT member 1 (Homo sapiens), P51787; CHO-K1 KCNQ1, thallium flux FluxOR fluorescence; stronger effect = higher value; B-score at 10 µM; 310,000 compounds, 0.35% hits; AID 2648, 2010;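 active = fluorescence ratio B-score, a plate-corrected score, at least three library SD, with initial intensity B-score within 5 SD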
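Doses: Single concentration per compound, DMSO matched to controls | Test system: KCNQ1-transfected CHO-K1 cells | Timing: 90 min dye loading and 20 min compound exposure, both at room temperature | Measured by: Kinetic FluxOR thallium fluorescence, 10-s 1-Hz baseline, 110-s post-stimulus read | Medium: Assay buffer with matched DMSO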
KCNK9 block – KCNK9 potassium channel inhibitors, primary screen, HEK293 cells, thallium flux | B-score at 10 µM | AID 488922, 2010 | 310,000 compounds, 1.2% hits | FluxOR thallium flux fluorescence; stronger effect = lower value;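 active = ratio B-score over 3 SD below the library mean, with starting fluorescence within 5 SD of its mean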;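 also: negative B-score means less thallium flux so channel inhibition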
KCNK9 inh conf – KCNK9 potassium channel inhibitors, confirmation, HEK293 cells, thallium flux, duplicate; shares compounds with KCNK9 block; FluxOR thallium flux fluorescence; inhibition, % at 10 µM; 4,900 compounds, 43% hits; AID 492992, 2010;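 active = thallium signal inhibited by more than 5 SD of the compound-free buffer control wells, on both duplicate plates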
Kir21 sel – mouse Kir2.1 channel inhibition, confirmation, selectivity assay for KCNK9 modulator project, cell-based, HEK293, thallium flux; shares compounds with KCNK9 block; inhibition, % at 10 µM; AID 492993, 2010; 4,900 compounds, 4% hits; Kir2.1 cells, FluxOR thallium flux fluorescence;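 active = thallium signal drop more than 5 SD beyond the mean of the no-compound control wells, seen in both duplicate plates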;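 also: signal is fluorescence rise after thallium addition divided by baseline fluorescence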
HEK293 Tl ctr – thallium flux in non-induced HEK293 cells, confirmation, counter-screen for KCNK9 inhibitor project, cell-based, second counter screen, non-induced KCNK9-HEK293; shares compounds with KCNK9 block; FluxOR thallium flux; inhibition, % at 10 µM; 4,900 compounds, 40% hits; AID 492997, 2010;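 active = thallium signal drop beyond 5 SD of the untreated control mean, on both duplicate plates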
A number is an active result; – = inactive; · = no result shown. The list is not random: actives were taken first. Their share in the collection is about 3.7%.

SMILES	KCNK3 block	Kir21 inh	KCNQ1 inh	hERG rescue	KCNQ1 act	KCNK9 block	KCNK9 inh conf	Kir21 sel	HEK293 Tl ctr
CCn1cc(/C=N/N=C2\CCC3C4CCc5cc(O)ccc5C4CC[C@]23C)c(C)n1 (stereo partly drawn)	–	–	–	–	–	–	–	–	–
COc1cc(OC)cc(C(=O)NCC2CCCN(C(=O)c3csc(C)n3)C2)c1 (stereo not drawn)	–	–	–	–	–	–	·	·	·
O=C(c1ccco1)N1CCN(C(=O)C2CC(c3ccccc3F)=NO2)CC1 (stereo not drawn)	–	–	–	–	–	–	·	·	·
COc1ccc(Br)cc1[C@H]1[C@@H]2C=CCC[C@@]2(C)C(=O)N1Cc1ccccc1	–	–	–	–	–	-14.5	66.5%	–	49.0%
Cc1ccc(-c2cc(C(=O)N3CCCc4ccccc43)c3ccccc3n2)cc1	–	–	–	–	–	–	·	·	·
CCNc1nc(NC(C)C)nc(Oc2ccc(=O)n(C)n2)n1	–	–	–	–	–	–	·	·	·
CCOc1ccc(NC(=O)c2cc3ccccc3cc2OC)cc1	–	–	–	–	–	–	·	·	·
COC(=O)C1=C(C(=O)OC)[C@@H]2N(Cc3ccccc3)c3ccccc3[C@@]23C[C@@H](C(=O)OC)N(C(C)=O)C3=N1	–	–	–	–	–	–	·	·	·
Cc1ccc2cc(C)c(N3CCN(c4ccccn4)CC3)nc2c1	–	–	–	–	–	–	–	–	26%
CC(=O)c1ccc(OCCCC(=O)Nc2ccc(S(=O)(=O)N3CCOCC3)cc2)cc1	–	–	–	–	–	–	·	·	·
O=C(c1ccccc1Cl)N1N=C(c2ccc(Br)cc2)CC1c1nc2ccccc2[nH]1 (stereo not drawn)	–	–	–	–	–	-8.9	36%	–	30%
Brc1ccc(N=Nc2ccc3ccccc3n2)cc1	–	–	–	–	–	-10.5	42.0%	–	82.0%
Cc1cccc2c1cnn2C(=O)CCC(=O)N1CCC(C)CC1	–	–	–	–	–	–	·	·	·
CCC(C)NC(=O)Cn1c(=O)sc2ccccc21 (stereo not drawn)	–	–	–	–	–	–	·	·	·
Cc1ccc(N(C(=O)c2csnn2)C(C(=O)NC2CCCCC2)c2ccco2)cc1 (stereo not drawn)	–	–	–	–	–	–	·	·	·
CC(C)(C)c1ccc(NC(=S)NCc2cccs2)cc1	–	–	–	–	–	–	·	·	·
Cc1ccc(Nc2nc(Nc3ccc(C)cc3)nc(SC3=NCCS3)n2)cc1	–	–	–	–	–	–	·	·	·
COc1ccccc1CNC(=O)COc1ccc(S(=O)(=O)N2CCOCC2)cc1C	–	–	–	–	–	–	·	·	·
CCCN(CCC)S(=O)(=O)c1ccc(C(=O)N2CCCc3ccccc32)cc1	–	–	–	–	–	–	–	–	–
Cc1c(NC(=O)C(C)OC(=O)COc2cccc3c2OC(C)(C)C3)c(=O)n(-c2ccccc2)n1C (stereo not drawn)	–	–	–	–	–	–	·	·	·
